According to ChEMBL document CHEMBL1765087, “Synthesis and evaluation of cardiac glycoside mimics as potential anticancer drugs” (Bioorg Med Chem, 2011):

Experiments:
Sus scrofa = species on record: Sus scrofa; experiment: Binding affinity to pig kidney Na+/K+-ATPase assessed as inorganic phosphate release after 2 hrs
Procedure, shortened: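 Purified pig kidney Na⁺,K⁺-ATPase (specific activity 25–30 U/mg protein) preincubated 2 h with a range of inhibitor concentrations in 130 mM NaCl, 20 mM KCl, 4 mM MgCl₂, 30 mM histidine pH 7.4, 20 °C. 3 mM ATP added, 5 min reaction, released inorganic phosphate measured. Ouabain-insensitive activity (1 mM ouabain) subtracted. K_app from hyperbolic fit.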

MCF7 = experiment: Antiproliferative activity against human MCF7 cells assessed as cell viability treated for 48 hrs followed by compound washout measured after 72 hrs by fluorometric CellTiter-Blue reagent assay; format: functional, cell-based
Procedure, shortened: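 MCF-7 cells grown in DMEM Glutamax with 10% fetal calf serum, penicillin and streptomycin, 37 °C, 5% CO₂. Seeded 3000 cells/well in triplicate, cultured overnight, then given a dilution series of compound; equivalent DMSO dilution series used for normalization. 48 h exposure, then 72 h in fresh compound-free medium before viability read-out.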

Structure (SMILES)	Kapp (Sus scrofa) [µM]	IC50 (MCF7) [nM]
C[C@]12CC[C@H](SCCOCCOCCO)C[C@H]1CC[C@@H]1[C@@H]2CC[C@]2(C)[C@@H](C3=CC(=O)OC3)CC[C@]12O	1.27	800
C[C@]12CC[C@H](O)C[C@H]1CC[C@@H]1[C@@H]2CC[C@]2(C)[C@@H](C3=CC(=O)OC3)CC[C@]12O [DIGITOXIGENIN]	0.52	600
C[C@]12CC[C@H](SCCOCCO)C[C@H]1CC[C@@H]1[C@@H]2CC[C@]2(C)[C@@H](C3=CC(=O)OC3)CC[C@]12O	0.73	400
C[C@H]1O[C@@H](O[C@H]2[C@@H](O)C[C@H](O[C@H]3[C@@H](O)C[C@H](O[C@H]4CC[C@@]5(C)[C@H](CC[C@@H]6[C@@H]5CC[C@]5(C)[C@@H](C7=CC(=O)OC7)CC[C@]65O)C4)O[C@@H]3C)O[C@@H]2C)C[C@H](O)[C@@H]1O [DIGITOXIN]	0.99	20
C[C@]12CC[C@H](SCCOCCS[C@H]3CC[C@@]4(C)[C@H](CC[C@@H]5[C@@H]4CC[C@]4(C)[C@@H](C6=CC(=O)OC6)CC[C@]54O)C3)C[C@H]1CC[C@@H]1[C@@H]2CC[C@]2(C)[C@@H](C3=CC(=O)OC3)CC[C@]12O	17.2	8600
C[C@]12CC[C@H](SCCS[C@H]3CC[C@@]4(C)[C@H](CC[C@@H]5[C@@H]4CC[C@]4(C)[C@@H](C6=CC(=O)OC6)CC[C@]54O)C3)C[C@H]1CC[C@@H]1[C@@H]2CC[C@]2(C)[C@@H](C3=CC(=O)OC3)CC[C@]12O	9.9	7000
C[C@]12CC[C@H](SCCOCCOCCS[C@H]3CC[C@@]4(C)[C@H](CC[C@@H]5[C@@H]4CC[C@]4(C)[C@@H](C6=CC(=O)OC6)CC[C@]54O)C3)C[C@H]1CC[C@@H]1[C@@H]2CC[C@]2(C)[C@@H](C3=CC(=O)OC3)CC[C@]12O	20.5	6600
C[C@]12CC[C@H](S)C[C@H]1CC[C@@H]1[C@@H]2CC[C@]2(C)[C@@H](C3=CC(=O)OC3)CC[C@]12O	0.42	500
C[C@]12CC[C@H](SCCOCCOCCOCCO)C[C@H]1CC[C@@H]1[C@@H]2CC[C@]2(C)[C@@H](C3=CC(=O)OC3)CC[C@]12O	2.1	1400
C[C@]12CC[C@H](SCCO)C[C@H]1CC[C@@H]1[C@@H]2CC[C@]2(C)[C@@H](C3=CC(=O)OC3)CC[C@]12O	0.48	200
C[C@]12CC[C@H](SCCOCCOCCOCCS[C@H]3CC[C@@]4(C)[C@H](CC[C@@H]5[C@@H]4CC[C@]4(C)[C@@H](C6=CC(=O)OC6)CC[C@]54O)C3)C[C@H]1CC[C@@H]1[C@@H]2CC[C@]2(C)[C@@H](C3=CC(=O)OC3)CC[C@]12O	> 53	13000
